According to ChEMBL document CHEMBL1781963, “Discovery of novel hepatoselective HMG-CoA reductase inhibitors for treating hypercholesterolemia: a bench-to-bedside case study on tissue selective drug distribution” (Bioorg Med Chem Lett, 2011):

Columns and labels:
[1] = Drug excretion in human urine after 24 hrs; type: ADME, tissue-based; conditions: read-out: Activity
In short: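 Single ascending oral dose in healthy volunteers; the percentage of drug excreted in urine was measured at 24 h post dose.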

[2] = Cmax in human plasma at 40 mg administered as single dose; type: ADME, organism-based; set-up: dose 40 mg
In short: (§1)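 Phase 1 single ascending oral dose in healthy volunteers, about 5–6 subjects per dose. Total plasma drug Cmax and AUC(0-∞) were measured. Free-drug exposures were derived using plasma protein binding.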

[3] = AUC (0 to infinity) in human plasma at 240 mg administered as single dose; type: ADME, cell-free; set-up: dose 240 mg, time infinity; in short: as §1
[4] = tested on: Plasma; test: fCmax in human plasma at 40 mg administered as single dose; type: ADME, cell-free
In short: (§2)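 Phase 1 single ascending oral dose in healthy volunteers, with N per dose group. Total plasma Cmax and AUC(0-∞) were measured. Free-drug exposures were derived from these using plasma protein binding (human plasma fu measured at 0.5 μg/mL).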

[5] = tested on: Plasma; test: fCmax in human plasma at 320 mg administered as single dose; type: ADME, cell-free; in short: as §2
[6] = tested on: Plasma; test: fAUC (0 to infinity) in human plasma at 40 mg administered as single dose; type: ADME, cell-free; in short: as §2
[7] = tested on: Homo sapiens; test: Inhibition of HMG-CoA reductase in human assessed as decrease in AUC (0 to 24 hrs) of mevalonate level in plasma at 10 mg administered as single dose relative to control; type: functional
[8] = tested on: Homo sapiens; test: Inhibition of HMG-CoA reductase in human assessed as decrease in AUC (0 to 24 hrs) of mevalonate level in plasma at 320 mg administered as single dose relative to control; type: organism-based; conditions: in vivo
[9] = tested on: Homo sapiens; test: Inhibition of HMG-CoA reductase in human assessed as decrease in AUC (0 to 72 hrs) of mevalonate level in plasma at 40 mg administered as single dose relative to control; type: functional
[10] = tested on: Homo sapiens; test: Inhibition of HMG-CoA reductase in human assessed as decrease in AUC (0 to 72 hrs) of mevalonate level in plasma at 3 mg administered as single dose relative to control; type: functional
[11] = tested on: Homo sapiens; test: Inhibition of HMG-CoA reductase in human assessed as decrease in AUC (0 to 72 hrs) of mevalonate level in plasma at 120 mg administered as single dose relative to control; type: functional
[12] = tested on: Homo sapiens; test: Inhibition of HMG-CoA reductase in human assessed as decrease in AUC (0 to 72 hrs) of mevalonate level in plasma at 320 mg administered as single dose relative to control; type: functional
[13] = target: T1, 3-hydroxy-3-methylglutaryl-coenzyme A reductase (Rattus norvegicus, UniProt P51639); test: Inhibition of HMG-CoA reductase in Sprague-Dawley rat liver microsomes using [14C]HMG-CoA as substrate preincubated for 0.5 hrs before substrate addition measured after 0.75 hrs by beta scintillation counting; set-up: species or system Microsome
T1 sequence (P51639 whole entry): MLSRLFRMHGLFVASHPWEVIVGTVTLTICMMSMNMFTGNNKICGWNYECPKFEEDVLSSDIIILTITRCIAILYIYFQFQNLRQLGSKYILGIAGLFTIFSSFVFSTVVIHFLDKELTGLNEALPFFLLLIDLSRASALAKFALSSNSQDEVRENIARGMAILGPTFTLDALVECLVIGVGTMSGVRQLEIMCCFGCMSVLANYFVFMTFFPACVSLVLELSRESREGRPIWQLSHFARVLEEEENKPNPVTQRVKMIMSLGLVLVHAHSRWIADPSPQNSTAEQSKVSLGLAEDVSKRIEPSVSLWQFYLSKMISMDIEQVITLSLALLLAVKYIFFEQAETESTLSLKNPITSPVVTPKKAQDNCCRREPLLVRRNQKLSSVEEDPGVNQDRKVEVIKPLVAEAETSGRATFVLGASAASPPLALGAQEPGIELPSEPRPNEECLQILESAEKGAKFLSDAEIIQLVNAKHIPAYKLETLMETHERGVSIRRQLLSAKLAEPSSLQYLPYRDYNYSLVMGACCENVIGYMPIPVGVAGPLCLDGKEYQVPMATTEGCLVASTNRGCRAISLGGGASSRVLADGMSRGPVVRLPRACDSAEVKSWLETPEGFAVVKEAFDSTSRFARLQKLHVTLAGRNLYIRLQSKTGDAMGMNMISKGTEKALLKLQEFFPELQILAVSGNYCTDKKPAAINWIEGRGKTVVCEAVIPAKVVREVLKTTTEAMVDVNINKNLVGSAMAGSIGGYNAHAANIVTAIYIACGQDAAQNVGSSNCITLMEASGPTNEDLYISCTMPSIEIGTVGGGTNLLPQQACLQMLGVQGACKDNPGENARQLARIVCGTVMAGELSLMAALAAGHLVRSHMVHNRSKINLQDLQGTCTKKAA
In short: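 Enzyme inhibition was measured in an HMG-CoA reductase preparation from rat microsomes. IC50 is reported as mean ± SEM of n ≥ 2 independent determinations.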

[14] = tested on: Canis familiaris; test: fAUC (0 to 24 hrs) in dog at 1 mg/kg, iv; type: ADME, organism-based, Canis lupus familiaris; set-up: dose 1 mg/kg, route intravenous; conditions: in vivo
In short: (§3)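 Rat and dog given 1 mg/kg iv, or po at 10 mg/kg (rat) or 5 mg/kg (dog). Plasma sampled to 24 h. AUC(0-24) as free drug using plasma protein binding values. Geometric mean of n = 2 animals/group; dog po n = 3 or n = 1.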

[15] = tested on: Canis familiaris; test: fCmax in dog at 5 mg/kg, po; type: ADME, organism-based, Canis lupus familiaris; set-up: dose 5 mg/kg, route oral; conditions: in vivo
In short: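 Single po dose: rat 10 mg/kg (n = 2), dog 5 mg/kg (n = 1 or 3 animals). Values are geometric means. Cmax is given as free drug concentration using plasma protein binding values, which were determined at 0.5 μg/mL.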

[16] = Systemic plasma clearance in dog at 1 mg/kg, iv; type: ADME, organism-based, Canis lupus familiaris; set-up: dose 1 mg/kg, route intravenous; in short: as §3
[17] = Half life in rat at 1 mg/kg, iv; type: ADME, organism-based; set-up: dose 1 mg/kg, route intravenous; conditions: in vivo
In short: (§4)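 Intravenous 1 mg/kg dose in rat or dog. Terminal half-life was derived from plasma concentrations and is reported as the geometric mean of n = 2 animals per group.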

[18] = Half life in dog at 1 mg/kg, iv; type: ADME, organism-based, Canis lupus familiaris; set-up: dose 1 mg/kg, route intravenous; conditions: in vivo; in short: as §4
[19] = Volume of distribution at steady state in dog at 1 mg/kg, iv; type: ADME, organism-based, Canis lupus familiaris; set-up: dose 1 mg/kg, route intravenous; conditions: in vivo, read-out: Vdss; in short: as §3
[20] = Oral bioavailability in rat at 10 mg/kg; type: ADME, organism-based; conditions: in vivo; in short: as §3
[21] = Oral bioavailability in dog at 5 mg/kg; type: ADME, organism-based, Canis lupus familiaris; conditions: in vivo; in short: as §3
[22] = Terminal half life in human plasma at 320 mg administered as single dose; type: ADME, cell-free; conditions: read-out: beta t1/2 (converted)
[23] = Cmax in human plasma at 20 mg administered as single dose; type: ADME, organism-based; set-up: dose 20 mg; in short: as §1
[24] = AUC (0 to infinity) in human plasma at 80 mg administered as single dose; type: ADME, cell-free; set-up: dose 80 mg, time infinity; in short: as §1
[25] = tested on: Plasma; test: fCmax in human plasma at 1 mg administered as single dose; type: ADME, cell-free; in short: as §2
[26] = tested on: Plasma; test: fAUC (0 to infinity) in human plasma at 5 mg administered as single dose; type: ADME, cell-free; in short: as §2
[27] = tested on: Plasma; test: fAUC (0 to infinity) in human plasma at 20 mg administered as single dose; type: ADME, cell-free; in short: as §2
[28] = tested on: Homo sapiens; test: Inhibition of HMG-CoA reductase in human assessed as decrease in AUC (0 to 24 hrs) of mevalonate level in plasma at 1 mg administered as single dose relative to control; type: functional
[29] = Terminal half life in human plasma at 20 mg administered as single dose; type: ADME, cell-free; conditions: read-out: beta t1/2 (converted)

dose excreted at 24 h [1] | Cmax [2] | fCmax [4] | fAUC [6] | IC50 [13] | fAUC [14] | fCmax [15] | clearance [16] | half-life [17] | half-life [18] | Vd [19] | bioavailability [20] | bioavailability [21] | SMILES | inhibition (INH) [9] | also measured
< 1% | 2.25 ng/mL | 0.653 ng/mL | 1.81 ng·h/mL | 1.2 nM | 293 ng·h/mL | 5.4 ng/mL | 25 mL/min/kg | 25.8 min | 16.2 min | 0.1 L/kg | 0.3% | 2.2% | O=C([O-])C[C@H](O)C[C@H](O)CCn1c(-c2ccc(F)cc2)nc(C(=O)NCc2cccc(F)c2)c1C1CC1.[Na+] | -19% | AUC(0-inf) [3]: 27.2 ng·h/mL; fCmax [5]: 12.8 ng/mL; inhibition (INH) [7]: -25%; inhibition (INH) [8]: -61%; inhibition (INH) [10]: -10%; inhibition (INH) [11]: -17%; inhibition (INH) [12]: -28%; half-life [22]: 442 min
12% | 1770 ng/mL | 90.3 ng/mL | 261 ng·h/mL | 1 nM | 28 ng·h/mL | 51.5 ng/mL | 19 mL/min/kg | 20.4 min | 46.8 min | 0.1 L/kg | 6% | 44% | Cc1ccc(CNC(=O)c2nn(-c3ccc(F)cc3)c(CC[C@@H](O)C[C@@H](O)CC(=O)O)c2C(C)C)cc1 | -3% | Cmax [23]: 740 ng/mL; AUC(0-inf) [24]: 11800 ng·h/mL; fCmax [25]: 1.71 ng/mL; fAUC [26]: 22.1 ng·h/mL; fAUC [27]: 98.4 ng·h/mL; inhibition (INH) [28]: -16%; half-life [29]: 316 min
